TRPC6 inh: mouse TRPC6 channel inhibition; HEK293-TRPC6, membrane potential dye, ACh-evoked depolarization; active compounds read low; AID 2553; 310,000 compounds, 1.1% hits; Q61143; B-score at 10 µM;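 active = B-score under library mean minus 3 SD, initial fluorescence not abnormally high, positive integrated signal ratio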;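 note: B-score derived from integrated fluorescence ratio over the kinetic read; more negative B-score means stronger inhibition of depolarization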
Target sequence (Q61143 whole entry, looked up): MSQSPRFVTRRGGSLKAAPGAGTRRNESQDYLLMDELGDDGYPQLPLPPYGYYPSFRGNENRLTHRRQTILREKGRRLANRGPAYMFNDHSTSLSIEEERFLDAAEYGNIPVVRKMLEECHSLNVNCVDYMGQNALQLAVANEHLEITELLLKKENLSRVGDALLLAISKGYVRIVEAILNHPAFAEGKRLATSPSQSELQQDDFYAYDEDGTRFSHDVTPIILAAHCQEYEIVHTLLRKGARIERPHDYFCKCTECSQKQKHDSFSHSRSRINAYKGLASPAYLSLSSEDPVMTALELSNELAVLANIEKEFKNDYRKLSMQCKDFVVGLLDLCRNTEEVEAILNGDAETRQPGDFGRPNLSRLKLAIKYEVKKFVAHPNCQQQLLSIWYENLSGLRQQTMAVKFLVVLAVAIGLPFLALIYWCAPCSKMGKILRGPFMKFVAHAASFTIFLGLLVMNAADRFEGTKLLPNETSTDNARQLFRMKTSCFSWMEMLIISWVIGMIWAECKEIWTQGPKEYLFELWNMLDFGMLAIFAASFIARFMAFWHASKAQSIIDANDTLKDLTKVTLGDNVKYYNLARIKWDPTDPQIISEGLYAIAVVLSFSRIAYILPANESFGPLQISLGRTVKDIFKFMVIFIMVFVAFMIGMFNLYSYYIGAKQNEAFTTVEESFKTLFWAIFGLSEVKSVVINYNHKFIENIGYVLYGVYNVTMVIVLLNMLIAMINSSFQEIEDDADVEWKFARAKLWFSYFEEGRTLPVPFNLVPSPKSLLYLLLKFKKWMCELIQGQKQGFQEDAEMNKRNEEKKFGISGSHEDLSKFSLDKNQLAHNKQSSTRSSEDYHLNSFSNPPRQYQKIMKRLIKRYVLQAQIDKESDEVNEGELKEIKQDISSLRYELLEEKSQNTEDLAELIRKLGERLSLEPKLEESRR
Kir21 inh: Kir2.1 (mouse) channel inhibition; HEK293-Kir2.1, FluxOR thallium flux fluorescence; active compounds read low; B-score at 10 µM; 310,000 compounds, 0.85% hits; AID 1672;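 active = fluorescence ratio B-score at or below minus 3 SD of library scores, with starting-brightness B-score within 2 SD, cut at about -4.2 in these data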;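 note: channel flux triggered by added potassium and thallium sulfate stimulus; B-score of peak minus minimum fluorescence over baseline after thallium stimulus; more negative B-score means stronger Kir2.1 block with less thallium influx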
TRPC4 act: opens the mouse TRPC4 cation channel | Q9QUQ5 | HEK293 TRPC4beta/mu-opioid, Fluo4 calcium fluorescence; active compounds read high | B-score at 10 µM | 310,000 compounds, 0.49% hits | AID 2237;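 active = B-score above 5 SD of library B-scores, and initial fluorescence ratio not above library mean plus 5 SD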;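 note: positive B-score marks a calcium rise read as TRPC4 activation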
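Assay system: HEK293 cells stably co-expressing mouse TRPC4beta and mu-opioid receptor / Timing: Fluo4 dye loading 45 min at room temperature, 110 s recording / Signal: Fluo4 calcium-sensitive dye fluorescence, kinetic, 1 Hz baseline / Read-out: integrated baseline-normalised fluorescence ratio, converted to per-well B score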
TRPC6 act: mouse TRPC6 channel activation | 310,000 compounds, 0.13% hits | Q61143 | HEK293-TRPC6 membrane potential dye fluorescence; active compounds read high | B-score at 10 µM;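 active = B-score of the integrated fluorescence ratio above library mean plus 3 SD, and starting fluorescence ratio within library mean plus 5 SD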;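 note: higher score means more depolarization so channel activation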
TRPC4 PAM: allosteric potentiators of mouse TRPC4 channel; Q9QUQ5; HEK293 TRPC4beta/mu-opioid, DAMGO EC20, Fluo-4 Ca2+ flux; active compounds read high; B-score at 10 µM; 310,000 compounds, 0.42% hits;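 active = B-score of calcium response area above 5 SD of library B-scores, with initial fluorescence ratio within 5 SD of library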;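 note: B-score of integrated fluorescence ratio over time as area under calcium response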
TRPC4 block: TRPC4 (mouse) channel inhibition. B-score at 10 µM. 300,000 compounds, 0.39% hits. HEK293 TRPC4beta/mu-opioid, DAMGO-evoked Fluo4 calcium flux; active compounds read low;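 active = B-score over 3 SD under the library average, no early fluorescence shift, positive overall ratio signal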
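System: stable TRPC4beta/mu-opioid receptor HEK293 cells; Dosing: single-point compound dosing; Measured by: Fluo4 Ca2+ flux fluorescence; Read-out basis: per-well B score of integrated baseline-normalized Fluo4 ratio.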
Active calls of the source: *; i = inactive. A selection: hits, their analogues and other compounds. The true share with any hit is near 2.9%.

SMILES	TRPC6 inh	Kir21 inh	TRPC4 act	TRPC6 act	TRPC4 PAM	TRPC4 block
CCc1cccc(C)c1NC(=S)NCC(c1cccnc1)N(C)C (configuration not stated)	i	0.14	91*	i	i	i
N=c1c2c(-c3ccccc3)c(-c3ccccc3)n(Cc3ccco3)c2ncn1Cc1ccccc1	i	-5.9*	i	i	i	i
COc1cc(Cl)cc2c1Sc1ccccc1/C2=C/CCN(C)C	i	-13*	i	i	i	i
CC(=O)OC[C@H]1O[C@@H](O/N=C/C[C@@H]2C=C[C@H](OC(C)=O)[C@@H](COC(C)=O)O2)[C@H](OC(C)=O)[C@@H](OC(C)=O)[C@@H]1OC(C)=O	i	0.14	i	i	i	i
Cc1ccc(C(=O)NNC(=O)C2CSC3(C)CCC(=O)N23)cc1 (configuration not stated)	i	-0.13	i	i	24*	i
CN(C)CCOC(=O)C1(c2ccccc2)CCOCC1	i	-1.8	i	i	11*	i
COc1ccc(C(=O)NCC(=O)N2CCN(c3ccc(F)cc3)CC2)cc1	i	-0.8	i	i	i	i
CN(C)CCCC1Sc2ccccc2Sc2ccccc21 (configuration not stated)	i	-4.8*	i	i	i	i
Cc1ccccc1C(=O)NNC(=S)NC(=O)c1cccs1	i	-0.2	159*	i	i	i
Cc1cccc(S(=O)(=O)N2CCCc3ccccc32)c1	i	-6.4*	i	i	i	i
Cc1cc(OCc2cc(C(=O)N(C)CCCN3CCOCC3)no2)cc(C)c1Cl	i	-1.3	i	i	i	i
CCN(CC)c1ccc(/C=C(/C#N)C(=O)NC(C)C)o1	i	-6.7	i	i	i	i
Cc1cc(N/N=C/c2c[nH]c3ccccc23)c2ccccc2n1	i	0.93	i	i	i	i
CCCCNC(=O)CCn1nc(-c2ccccc2)ccc1=O	i	0.2	i	i	i	i
O=C(Oc1ccc(C(=S)N2CCOCC2)cc1Br)c1ccccc1F	i	-6.3*	i	i	i	i
c1ccc(Cc2ccc(OCCCNC3CCCC3)cc2)cc1	i	-8.1*	i	i	i	i
Cc1cc(Nc2ccccc2)nc2cc(O)ccc12	i	-5.2*	i	i	i	-7*
OC1(c2ccc(F)cc2)CN(c2ccccc2)C2=[N+]1CCS2 (configuration not stated)	i	-1.3	i	i	i	-6*
CC(C)(C)C1=CC(=O)C(=O)C(C(C)(C)C)=C1	i	-8.6*	i	i	i	i
CCOCCc1c(O)nc(SCC)[nH]c1=O	i	-1.4	i	i	i	i
Cc1ccnc(NC(=O)c2ccc3[nH]c(=O)c(=O)[nH]c3c2)c1	i	3.4	i	i	i	i
Cc1cc(N/N=C/c2ccc(O)cc2)c2cccc(C)c2n1	i	1.6	i	i	i	i
CC(SCc1ccccc1)C(=O)NCc1ccccn1 (configuration not stated)	i	1.2	i	i	10*	i
Nc1nc(Nc2ccccc2F)nc(N2CCOCC2)c1[N+](=O)[O-]	i	0.74	i	i	i	i
Cc1nc2ccccc2n1CCOc1ccc(F)cc1	i	0.9	i	i	i	-6*
SMILES	TRPC6 inh	Kir21 inh	TRPC4 act	TRPC6 act	TRPC4 PAM	TRPC4 block
CC(C)CC(=O)N1CCN(Cc2ccccc2[N+](=O)[O-])CC1	i	0.91	i	i	i	i
O=C(Cc1ccc(F)cc1)Nc1c(C(=O)N2CCN(c3ncccn3)CC2)oc2ccccc12	i	-0.05	i	i	i	i
OCC1CCN(Cc2cn(Cc3ccccc3)nc2-c2cc3ccccc3o2)CC1	i	-3.3	56*	i	i	i
O=C(COC(=O)CNC(=O)c1ccc(Cl)cc1Cl)Nc1cccc(S(=O)(=O)N2CCCC2)c1	i	-0.02	i	i	i	i
CCC(C)(C)c1ccc(OCCCC[n+]2cccc(C)c2C)c(C(C)(C)CC)c1	-5.3*	-9.5*	i	i	i	i
Cc1ccc(C)c(OCCCCCn2ccnc2)c1	i	-0.24	169*	i	i	i
Cc1cc(-c2nnc(SCC(=O)Nc3ccccc3C(F)(F)F)o2)c(C)n1-c1ccccc1	i	-0.12	i	i	i	i
CC(C)C(=O)Nc1ccc(C(=O)Nc2nnc(C(C)(C)C)s2)cc1	i	0.5	i	i	i	-6*
CCN(CC)CCOC(=O)C(Cc1ccco1)Cc1cccc2ccccc12 (configuration not stated)	i	-7.5*	i	i	i	i
CCCCN(C(=O)Cn1nnc2ccccc21)C(C(=O)NCCOC)c1ccc(OC)cc1 (configuration not stated)	i	0.19	i	i	i	i
COc1ccccc1C(=O)NCC(=O)OCC(=O)c1cccc2ccccc12	i	1.4	i	i	i	i
NC(=O)c1nsc(C(=O)N(Cc2ccco2)C(C(=O)NCc2ccc(F)cc2)c2ccc(O)cc2)c1N (configuration not stated)	i	-1.6	i	i	i	-6*
CC(C)NS(=O)(=O)c1ccc(CCC(=O)NCc2ccncc2)cc1	i	-0.79	i	i	i	i
C=CCn1c(SCC(=O)NCc2ccco2)nc2sc3c(c2c1=O)CCCC3	i	-0.69	i	i	i	i
Cc1ccc(-c2cc(C(=O)Nc3nccs3)c3ccccc3n2)o1	i	0.31	i	i	i	-7*
CCCCn1c(N)c(N(CC)C(=O)c2ccccc2F)c(=O)[nH]c1=O	i	1	i	i	i	i
CC(C)OC(=O)c1ccccc1C(=O)c1ccc(N)c([N+](=O)[O-])c1	i	-5.3*	i	i	i	i
CCOC(=O)C1(CC2CC2)CCN(Cc2cn[nH]c2-c2ccccc2)CC1	i	-2.3	48*	i	i	-8*
COc1cc(/C=C2/C(=N)N3C(SC)=NSC3=NC2=O)ccc1OC(=O)c1ccco1	i	-4.6*	i	i	i	i
COc1cc(-c2n[nH]c(=S)n2C(C)c2ccccc2)cc(OC)c1OC (configuration not stated)	i	-4.3*	i	i	i	i
CC(=O)NCC1CCCN(C(=O)c2ccc(OC3CCN(Cc4ccccn4)CC3)cc2)C1 (configuration not stated)	i	-0.69	i	i	i	i
